# Published values pooled from the literature.
# Lines come from different studies, so protocols differ.
# CYP3A4: Cytochrome P450 3A4 (CYP3A4, Homo sapiens, UniProt P08684)
Compound,tested on,assay,system,conditions,measurement,value
Cl.[2H]C([2H])([2H])CC(=O)c1cnc(NC(=O)C2CC2)cc1Nc1cccc(-c2ncn(C([2H])([2H])[2H])n2)c1OC,,,"human, plasma","oral, 10 mg, multiple doses, once daily, fasted",Vd/F,167 L
COc1ccc2c(c1)C[C@H]1[C@@H](OC(=O)c3ccccc3)[C@H](OC(C)=O)C(COC(=O)c3ccccc3)=C[C@H]1O2,RAW264.7,"cell growth or viability, MTT",,"15 µM, 24 h",viability,91.9%
Cn1cc(Nc2nc(N)nc(-c3cccc(-n4ccc5cc(C6CC6)cc(F)c5c4=O)c3CO)n2)cn1,,,"human, plasma","oral, 900 mg, single dose, fasted, suspension",Vd/F,212 L
CCN1CCN(Cc2ccc(NC(=O)c3ccc(C)c(NC(=O)c4cncc(-c5cccs5)c4)c3)cc2C(F)(F)F)CC1,,,"mouse, plasma","intraperitoneal, 30 mg/kg, single dose",Cmax,716 ng/mL
COc1cc(O)c2c(c1)C(=O)c1cc(C)cc(O)c1C2=O,CYP3A4,"enzyme activity, inhibitor","human, liver microsomes","pH 7.4, testosterone probe",Ki,6.07 µM
CC(=O)O[C@@]12CO[C@@H]1C[C@H](O)[C@@]1(C)C(=O)[C@H](O)C3=C(C)[C@@H](OC(=O)[C@H](O)[C@@H](NC(=O)OC(C)(C)C)c4ccccc4)C[C@@](O)([C@@H](OC(=O)c4ccccc4)[C@H]21)C3(C)C,,,"male Kunming mouse, lung","oral, 20 mg/kg",Cmax,142 ng/g
COCCCOc1ccnc(C[S+]([O-])c2nc3ccccc3[nH]2)c1C (centres unmarked),CYP3A4,"enzyme activity, inhibitor",,"30 µM, 1 h, pH 7.4",inhibition,50 to 60%
CNC(=O)n1ccc2cc(Oc3ccnc(NC(=O)c4ccc(C5CCN(CCO)CC5)cc4)c3)c(OCCOC)cc21,,,"human, plasma","oral, 35 mg, single dose, fasted, healthy volunteers",Vd/F,11800 L
Cc1ccc(C(=O)Nc2ccc(CN3CCN(C)CC3)c(C(F)(F)F)c2)cc1C#Cc1cnc2[nH]ncc2c1,,,"human, plasma","oral, 20 mg, healthy volunteers",Vd/F,8220 L
CC(=O)OC[C@@]1(COC(=O)c2ccccc2)O[C@H]1/C=C\COC(=O)c1ccccc1,RAW264.7,"cell growth or viability, MTT",,"15 µM, 24 h",viability,99.8%
COc1ccc2[nH]c([S+]([O-])Cc3ncc(C)c(OC)c3C)nc2c1 (centres unmarked),CYP3A4,"enzyme activity, inhibitor",,"30 µM, 1 h, pH 7.4",inhibition,50 to 60%
NC(=S)NN=Cc1ncccc1N,,,"human, plasma",oral,Vd/F,223 L
CN(C)c1ncnc2c1ncn2[C@@H]1O[C@H](CCl)[C@@H](NC(=O)[C@@H](CSC(c2ccccc2)c2ccccc2)NC(=O)OC(C)(C)C)[C@H]1O,Vero,"cell growth or viability, MTT",,,CC50,67.4 µM
COc1ccc2c(c1)C[C@]1(OC)C(=O)/C(=C(O)\C=C\c3ccccc3)C(=O)C[C@]1(OC)O2,RAW264.7,"cell growth or viability, MTT",,"15 µM, 24 h",viability,92.8%
